{"data": "Published values collected from several papers", "target": "RAF proto-oncogene serine/threonine-protein kinase (RAF1, Homo sapiens, UniProt P04049)", "note": "Each line is one published result; the experiments were not run side by side."}
{"SMILES": "Cn1cc(Cl)c2c(Oc3c(F)cc(Nc4cc(Cl)nc(N)n4)cc3F)ccnc21", "test": "cell-free assay, competition with immobilised ligand", "setting": "0.1 µM", "remaining binding [%]": 91}
{"SMILES": "COc1ncc2cc3ccccc3nc2c1C#N", "test": "cell-free assay, competition with immobilised ligand", "setting": "5 µM", "remaining binding [%]": 93}
{"SMILES": "O=C(NC[C@@H]1[C@H]2CN(C(=O)OCc3cc(C(F)(F)F)cc(C(F)(F)F)c3)C[C@@H]12)c1ccc2[nH]nnc2c1", "test": "cell-free assay, competition with immobilised ligand", "setting": "1 µM", "remaining binding [%]": 100}
{"SMILES": "Nc1ncc2c(n1)-c1c([nH]c3ccc(C#CC4CC4)cc13)CCCC2", "test": "binding, competition with immobilised ligand", "setting": "1 µM", "remaining binding [%]": 79}
{"SMILES": "C=CC(=O)N1CCC(C(=O)NCC(=O)N2CCN(c3nc(-c4cnc(N)nc4C(F)F)nc(N4CCOCC4)n3)CC2)CC1", "test": "binding, competition with immobilised ligand", "setting": "1 µM", "remaining binding [%]": 93}
{"SMILES": "CNC(=O)Nc1ccc2c(c1)[C@@]1(CC2)OC(=O)N(CC(=O)N(Cc2ccc(F)cc2)[C@@H](C)C(F)(F)F)C1=O", "test": "cell-free assay, competition with immobilised ligand", "setting": "1 µM", "remaining binding [%]": 100}
{"SMILES": "CCN1CCN(Cc2ccc(C(=O)Nc3ccc(C)c(Oc4ccc5c(c4)CC(=O)N5)c3)cc2C(F)(F)F)CC1", "test": "binding, competition with immobilised ligand", "setting": "1 µM", "remaining binding [%]": 95}
{"SMILES": "C[C@@H]1CCN(c2nccc(-c3cnn4ncccc34)n2)C1", "test": "binding", "setting": "1 µM", "remaining binding [%]": 100}
{"SMILES": "Cc1c(C(=O)O)cc(-c2ccc(C3CCNCC3)cc2)c2ccc(-c3ccc(C(F)(F)F)cc3)cc12", "test": "binding, competition with immobilised ligand", "setting": "1 µM", "remaining binding [%]": 80}
{"SMILES": "O=C(Nc1c[nH]nc1C(=O)NC1CCNCC1)c1cc(F)cc(F)c1", "test": "binding, competition with immobilised ligand", "setting": "1 µM", "remaining binding [%]": 100}
{"SMILES": "O=C(NCCCN1CCOCC1)c1ccc(Nc2ncc(Cl)c(-c3ccc(Cl)s3)n2)cc1", "test": "binding, competition with immobilised ligand", "setting": "1 µM", "remaining binding [%]": 89}
{"SMILES": "COc1cnc(Nc2cccc(S(N)(=O)=O)c2)nc1N1CCN(c2ccccc2)C(=O)C1", "test": "binding, competition with immobilised ligand", "setting": "1 µM", "remaining binding [%]": 98}
{"SMILES": "O=C(N1CCS(=O)(=O)CC1)N1C[C@H](c2ccc(OC(F)(F)F)cc2)C[C@H](c2nc(C3CC3)no2)C1", "test": "cell-free assay, competition with immobilised ligand", "setting": "1 µM", "remaining binding [%]": 100}
{"SMILES": "O=C(c1ccc(Nc2nccc(-c3cc4ccccc4s3)n2)cc1)N1CCC(N2CCCC2)CC1", "test": "binding, competition with immobilised ligand", "setting": "1 µM", "remaining binding [%]": 84}
{"SMILES": "CC1CCCN1c1nccc(-c2cnn3ncccc23)n1 (stereo not drawn)", "test": "binding", "setting": "1 µM", "remaining binding [%]": 100}
{"SMILES": "O=C(NCCCN1CCOCC1)c1ccc(Nc2nccc(-c3cc4ccccc4s3)n2)cc1", "test": "binding, competition with immobilised ligand", "setting": "1 µM", "remaining binding [%]": 65}
{"SMILES": "CN(C)c1nccc(-c2cnn3ncccc23)n1", "test": "binding", "setting": "1 µM", "remaining binding [%]": 100}
{"SMILES": "Cn1nc(C(=O)NCc2ccc(C(=O)O)cc2)cc1-c1ccc2[nH]ccc2c1", "test": "cell-free assay, competition with immobilised ligand", "setting": "0.1 µM", "remaining binding [%]": 70}
{"SMILES": "c1cnn2ncc(-c3ccnc(N4CCC45COC5)n3)c2c1", "test": "binding", "setting": "1 µM", "remaining binding [%]": 73}
{"SMILES": "C[C@@H]1CN(c2ccc3ncc(-c4ccc5[nH]nc(C6CC6)c5c4)n3n2)C[C@H](C)O1", "test": "binding, competition with immobilised ligand", "setting": "50 nM", "remaining binding [%]": 100}
{"SMILES": "F[C@@H]1CCN(c2nccc(-c3cnn4ncccc34)n2)C1", "test": "binding", "setting": "1 µM", "remaining binding [%]": 100}
{"SMILES": "O=C(Nc1cccnn1)N1CC(C/C=C/c2cncc(Oc3ccc(C(F)(F)F)cn3)n2)C1", "test": "cell-free assay, competition with immobilised ligand", "setting": "1 µM", "remaining binding [%]": 100}
{"SMILES": "N[C@@H]1CCN(c2nccc(-c3cnn4ncccc34)n2)C1", "test": "binding", "setting": "1 µM", "remaining binding [%]": 80}
{"SMILES": "CC(C)(C)c1ccc(-c2nc(CBr)nn2-c2cccc(O)c2)cc1", "test": "cell-free assay, competition with immobilised ligand", "setting": "10 µM", "remaining binding [%]": 87}
